Data reported in article PMC8741576 (Molecular Diversity, 2022).
Read-outs that look alike come from different tables or passages of the source.

Legend:
[1] = system: HCT-116 colorectal carcinoma cells; assay: Antiproliferative screening, MTS cell viability assay; type: cell-based; details: Homo sapiens, HCT-116, 72 h, read-out: IC50 HCT-116
[2] = system: Z-138 non-Hodgkin lymphoma cells; assay: Antiproliferative screening, IncuCyte cell growth; type: cell-based; details: Homo sapiens, Z-138, 72 h, read-out: IC50 Z-138
[3] = system: DND-41 acute lymphoblastic leukemia cells; assay: Antiproliferative screening, IncuCyte cell growth; type: cell-based; details: Homo sapiens, DND41, 72 h, read-out: IC50 DND-41
in vitro [4] = details: human
[5] = system: HL-60 acute myeloid leukemia cells; assay: Antiproliferative screening, IncuCyte cell growth; type: cell-based; details: Homo sapiens, HL-60, 72 h, read-out: IC50 HL-60
[6] = system: HEL 299 normal human lung fibroblasts; assay: Antiproliferative screening on noncancerous cells; details: Homo sapiens, HEL 299, read-out: IC50 HEL 299
HIV-2 ROD = assay: Antiretroviral assay in MT-4 cells, cytopathic effect; type: cell-based
Procedure, shortened: (§1)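 MT-4 cells (1 × 10^6 cells/mL) were pre-incubated with test compound for 30 min at 37 °C. HIV-1 NL4.3 or HIV-2 ROD was then added according to the CCID50 of the viral stock. Cytopathic effect was scored microscopically 5 days post-infection. […] SI was taken as the CC50/EC50 ratio.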

human coronavirus OC43 = assay: Antiviral assay, virus-induced cytopathic effect, MTS, HEL cells; type: cell-based; details: HEL cell culture
in vitro [7] = details: human; remark: listed apart in the source
[8] = system: NCI-H460 lung carcinoma cells; assay: Antiproliferative screening, MTS cell viability assay; type: cell-based; details: Homo sapiens, NCI-H460, 72 h, read-out: IC50 NCI-H460
[9] = system: K-562 chronic myeloid leukemia cells; assay: Antiproliferative screening, IncuCyte cell growth; type: cell-based; details: Homo sapiens, K562, 72 h, read-out: IC50 K-562
[10] = system: Capan-1 pancreatic adenocarcinoma cells; assay: Antiproliferative screening, MTS cell viability assay; type: cell-based; details: Homo sapiens, CAPAN-1, 72 h, read-out: IC50 Capan-1
[11] = system: LN-229 glioblastoma cells; assay: as above; type: cell-based; details: Homo sapiens, LN-229, 72 h, read-out: IC50 LN-229
[12] = Cytotoxicity in MT-4 cell culture; type: cell-based; details: human, MT-4 cells
HIV-1 NL4.3 = assay: Antiretroviral assay in MT-4 cells, cytopathic effect; type: cell-based
Procedure, shortened: as §1

[13] = system: human solid tumor and leukemia cell lines; type: cell-based; details: read-out: Antiproliferative IC50 across cancer cell lines
[14] = system: C. violaceum ATCC31532 QS-reporter strain; assay: Anti-QS screening, violacein production; type: cell-based; details: Chromobacterium violaceum, ATCC31532, read-out: Anti-QS IC50
MT-4 cells = assay: Cytotoxicity in MT-4 cell culture; type: cell-based; details: read-out: Cytotoxicity (CC50); MT-4 cell culture

| SMILES | IC50 [1] [µM] | IC50 [2] [µM] | IC50 [3] [µM] | CC50 (in vitro [4]) [µM] | IC50 [5] [µM] | IC50 [6] [µM] | SI, selectivity index (CC50 to EC50 ratio) OC43 (human coronavirus OC43) | IC50 [8] [µM] | IC50 [9] [µM] | IC50 [10] [µM] | IC50 [11] [µM] | CC50 at 5 days [12] [µM] | SI, selectivity index (CC50 to EC50 ratio) HIV-1 NL4.3 (HIV-1 NL4.3; MT-4 cell culture) | SI, selectivity index (CC50 to EC50 ratio) 229E (human coronavirus 229E; HEL cell culture) | further results |
| --- | --- | --- | --- | --- | --- | --- | --- | --- | --- | --- | --- | --- | --- | --- | --- |
| CCN(CC)CCCC(C)Nc1ccnc2cc(Cl)ccc12 (stereo not drawn) [CQ, chloroquine, reference compound] | 65.5 ± 7.3 | 47.4 ± 5.3 | 59.5 ± 3.5 | 40.8 ± 2.2 | > 100 | 84.7 ± 15.3 | 31.4 | > 100 | 50.6 ± 2.9 | 46.1 ± 1.3 | 8.9 ± 2.3 | > 100 | > 3.2 |  | SI, selectivity index (CC50 to EC50 ratio) HIV-2 ROD (HIV-2 ROD; MT-4 cell culture): > 26.3; selectivity ratio (in vitro [7]): ~30; SI, selectivity index (CC50 to EC50 ratio) 229E (human coronavirus 229E): 29.1 |
| Nc1cc(Cl)ccc1C(=O)NCCCCNc1ccnc2cc(Cl)ccc12 [Compound 12, 2-Amino-4-chloro-N-{4-[(7-chloroquinolin-4-yl)amino]butyl}benzamide] | 8.9 ± 3 | 7.2 ± 2.6 | 9.2 ± 2.2 | 8.3 ± 0.78 | 9.8 ± 3.5 | 7.4 ± 1.2 | > 10.4 | 7.3 ± 1.5 | 8.4 ± 3.2 | 6.3 ± 2.8 | 2.8 ± 1.2 |  |  | 4.6 | IC50 [13]: 2 to 10 µM |
| Nc1ccc(Br)cc1C(=O)NCCCCNc1ccnc2cc(Cl)ccc12 [Compound 13, 2-Amino-5-bromo-N-{4-[(7-chloroquinolin-4-yl)amino]butyl}benzamide] | 7 ± 0.3 | 6 ± 2.6 | 7.8 ± 4.1 | 7.5 ± 1.3 | 10.3 ± 3.2 | 7.8 ± 1.8 | 5.0 | 5.3 ± 0.4 | 7.7 ± 1.1 | 5.4 ± 1.8 | 3.1 ± 0.8 |  |  | 5.4 | IC50 [14]: 3.7 µM; IC50 [13]: 2 to 10 µM |
| COc1cc(NC(C)CCCNC(=O)c2ccccc2N)c2ncccc2c1 (stereo not drawn) [Compound 14, 2-Amino-N-{4-[(6-methoxyquinolin-8-yl)amino]pentyl}benzamide] | > 100 | > 100 | > 100 |  | > 100 | > 100 |  | 76.7 ± 25 | > 100 | > 100 | > 100 | 78.2 ± 9.3 | 8.4 |  |  |
| COc1cc(NC(C)CCCNC(=O)c2cc(Br)ccc2N)c2ncccc2c1 (stereo not drawn) [Compound 16, 2-Amino-5-bromo-N-{4-[(6-methoxyquinolin-8-yl)amino]pentyl}benzamide] | > 100 | > 100 | > 100 |  | > 100 | > 100 |  | > 100 | > 100 | > 100 | > 100 | 56.4 ± 1.6 | 4.0 |  |  |
| CC(Cn1cnc2c(N)ncnc21)OCP(=O)(O)O (stereo not drawn) [PMPA, 2-phosphonomethoxypropyl adenine] |  |  |  |  |  |  |  |  |  |  |  |  |  |  | EC50 (HIV-2 ROD; read-out: Antiviral activity (EC50) HIV-2 ROD, MT-4 cell culture, 5 days post-infection): 0.6 µM; CC50 (MT-4 cells): > 100 µM; EC50 (HIV-1 NL4.3; read-out: Antiviral activity (EC50) HIV-1 NL4.3, MT-4 cell culture, 5 days post-infection): 1.6 µM |
| COc1cc(NC(C)CCCN)c2ncccc2c1 (stereo not drawn) [PQ, primaquine, reference compound] | 53.9 ± 4.2 | 11.4 ± 1.1 | 50.2 ± 16.7 | > 100 | 28.4 ± 1.6 | > 100 |  | > 100 | 40.5 ± 6 | 45.6 ± 3.5 | 45.4 ± 1.2 | 17.9 ± 8 |  |  | Anti-HIV / antiretroviral activity in words (HIV-2 ROD; MT-4 cells): no anti-HIV activity; Anti-HIV / antiretroviral activity in words (HIV-1 NL4.3; MT-4 cells): no anti-HIV activity |
| CCC(CC)COC(=O)[C@H](C)N[P@](=O)(OC[C@H]1O[C@@](C#N)(c2ccc3c(N)ncnn23)[C@H](O)[C@@H]1O)Oc1ccccc1 [Remdesivir, remdesivir, reference compound] |  |  |  | > 10 |  |  | > 250 |  |  |  |  |  |  | > 160 |  |
